# Compounds with a hit are over-represented: about 2.1% of the library has one in this group of screens.
# PKA-R1A act = PKA-R1A complex activation; P00514+P68181; AID 504707; PKA-R1A dissociation, Cy5-IP20 fluorescence polarization; scaled: DMSO 0%, 113 µM cGMP 100%; activation, % at 11.4 µM; actives 0.083% (n = 340,000);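 active = percent activation above the mean of all tested compounds plus 3 SD, cut at about 19% in these data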;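 also: higher means more PKAc released from R1A so a rise in polarization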
# SR-BI DiI-HDL act = activators of SR-BI mediated HDL lipid uptake; CHO ldlA[mSR-BI] cells, DiI-HDL uptake fluorescence, 3 h; 100 = double the neutral-control signal; activation, % at 12.5 µM; actives 0.096% (n = 320,000);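 active = mean replicate activation of at least 60% and every replicate at or above 60%; inconclusive = mean or all-replicate condition met, but not both; inactive = mean below 60% and not all replicates reaching 60%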;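 also: 0% = median plate neutral-control signal and 100% = twice that signal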
#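 Assay system: CHO ldlA[mSR-BI] cells, LDL receptor-null, SR-BI overexpressing; medium: Ham's F12 with 0.5% BSA, HEPES 25 mM, pH 7.4; also added: DiI-HDL 10 µg/mL; timing: 3 h uptake period with compound, 37 °C; signal: DiI fluorescence, bottom read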
# CDK5 inh = inhibitors of human CDK5/p35 kinase | actives 0.01% (n = 330,000) | inhibition, % at 10 µM | Recombinant CDK5/p35, ADP-Glo luminescence, 60 min;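 active = highest replicate inhibition of at least 50% and at least 75% of replicates reaching 50%; inconclusive = only one of the two criteria met; inactive = both criteria failed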;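 also: plate controls were DMSO neutral control for no effect and GW8510 at 10 µM for full effect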
# Target sequence (Q00535 whole entry, looked up): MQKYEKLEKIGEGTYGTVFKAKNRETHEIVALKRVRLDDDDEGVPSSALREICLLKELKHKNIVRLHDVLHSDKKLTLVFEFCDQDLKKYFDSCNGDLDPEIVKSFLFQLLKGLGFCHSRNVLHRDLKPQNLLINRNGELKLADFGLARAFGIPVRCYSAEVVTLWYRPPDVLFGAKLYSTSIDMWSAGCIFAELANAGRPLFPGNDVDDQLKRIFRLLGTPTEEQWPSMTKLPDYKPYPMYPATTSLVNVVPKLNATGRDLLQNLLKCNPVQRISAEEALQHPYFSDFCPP
# Target sequence (Q15078 whole entry, looked up): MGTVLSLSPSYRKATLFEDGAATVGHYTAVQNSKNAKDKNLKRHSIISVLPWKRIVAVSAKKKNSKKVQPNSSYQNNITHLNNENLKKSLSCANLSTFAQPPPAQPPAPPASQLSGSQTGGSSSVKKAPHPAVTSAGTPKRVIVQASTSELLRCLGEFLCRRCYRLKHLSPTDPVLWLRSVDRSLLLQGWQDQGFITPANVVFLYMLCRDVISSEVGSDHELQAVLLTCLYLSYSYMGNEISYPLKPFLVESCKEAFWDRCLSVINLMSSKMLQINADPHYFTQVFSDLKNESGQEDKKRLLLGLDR
# dFosB act-1 = mouse delta FosB homodimer activation; activation, % at 25 µM; purified delta FosB, TAMRA-CDK5 oligo fluorescence polarization; percent of positive-control signal above neutral wells; P13346; actives 0.99% (n = 340,000);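 active = mean activation above about 17%, with every replicate also reaching it, limit read from the data, passing the limit was not always enough; inconclusive = only one of the two conditions met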
# PKA-R2B act = activates the human PKA-R2B holoenzyme complex | P22694+P31323 | PKA-R2B holoenzyme dissociation, Cy5-IP20 fluorescence polarization; R2B truncated from residue 108, S112A mutant; 0% DMSO only, 100% 113 µM cGMP | activation, % at 11.4 µM | actives 0.079% (n = 340,000) | AID 504700;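 active = activation above a cutoff set at the mean over all compounds plus 3 SD, cut at about 18% in these data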;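 also: higher means more holoenzyme dissociation and a rise in polarization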
# SR-BI DiI inh = blocks mouse SR-BI lipid uptake from DiI-HDL | Q61009 | ldlA[mSR-BI] CHO cells, DiI-HDL uptake fluorescence, 3 h | inhibition, % at 12.5 µM | actives 0.96% (n = 320,000);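 active = mean replicate inhibition of at least 70% and a set share of replicates each scoring 70 or more; inconclusive = meets just one of the two criteria; inactive = fails both criteria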;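 also: 0% = median of neutral control wells and 100% = median of positive control wells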
# dFosB act-2 = enhances mouse delta FosB homodimer binding to DNA | 2,400 tested, under 10 active | activation, % at 24.9 µM | AID 588690 | shares compounds with dFosB act-1 | purified delta FosB, TAMRA-CDK5 oligo fluorescence polarization; normalised: neutral wells 0, positive control 100;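 active = highest replicate activation at or above 34% and every replicate reaching that threshold; inconclusive = meets only one of the two criteria; inactive = meets neither criterion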;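 also: higher polarization means more probe DNA bound by delta FosB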
# Active calls of the source: *; ? = inconclusive; · = no result given.
SMILES,PKA-R1A act,SR-BI DiI-HDL act,CDK5 inh,dFosB act-1,PKA-R2B act,SR-BI DiI inh,dFosB act-2
O=C(/C=C/c1ccc2c(c1)OCO2)Nc1nc2ccc(F)cc2s1,-13.1,·,0.3,30.3*,-4.6,·,3.5
CC(NS(=O)(=O)c1ccccc1)C(=O)Nc1ccc2c(c1)OCCO2 (configuration not stated),10.6,5.0,0.1,-3.1,-4.2,-5.0,·
O=C(/C=C/c1ccc([N+](=O)[O-])cc1)Oc1ccc(/C=N/NC(=O)c2ccncc2)cc1,15.3,-9.3,-0.1,26.3*,9.1,9.3,6.1
NS(=O)(=O)c1ccc(NC(=S)NC(=O)/C=C/c2cccs2)cc1,-4.4,8.4,2.6,26.0*,-2.1,-8.4,1.1
O=C(CCNC(=O)c1ccccc1Cl)NCC(c1ccc(F)cc1)N1CCOCC1 (configuration not stated),4.1,19.7,-2.9,-9.4,-1.3,-19.7,·
Cc1ccc2cc(C#N)c(SCC(=O)NNC(=O)Cc3ccccc3)nc2c1,-8.8,-7.0,0.0,-1.9,1.8,7.0,·
CCOC(=O)c1ccc(NC(=O)CSc2nc(N3CCOCC3)nc(N3CCOCC3)n2)cc1,-14.5,10.6,-0.2,24.3*,0.4,-10.6,1.8
COc1ccc(C2c3c(ncn(Cc4ccco4)c3=N)Oc3ccc4ccccc4c32)cc1 (configuration not stated),-2.7,-11.1,2.8,45.4*,-6.3,11.1,-0.5
S=C1Nc2ccccc2Sc2ccc(Cl)cc21,5.0,4.6,0.1,33.6*,3.2,-4.6,2.7
Cn1c2nc(=O)n(-c3ccccc3)c(=O)c-2nc2c1CCCC2,4.5,·,·,·,1.2,·,·
O=C(Nc1nc2ccc(SC(F)F)cc2s1)c1ccc(NS(=O)(=O)c2ccc(F)c(F)c2)cc1,-6.9,-43.5,2.0,38.2*,-12.4,43.5,5.0
COc1cc(/C=N/NC(=O)c2ccncc2)ccc1OCCN1CCCCC1,-15.9,2.6,1.7,-8.2,-4.3,-2.6,·
NS(=O)(=O)c1ccc(CCNC(=O)c2ccc(Cn3c(=O)[nH]c4ccccc4c3=O)cc2)cc1,-14.4,3.0,0.3,34.1*,6.0,-3.0,-9.8
CC(C(=O)Nc1nc(-c2ccc(F)c(F)c2)cs1)N1C(=O)C2CC=CCC2C1=O (configuration not stated),-5.4,-34.1,-1.9,0.2,-11.2,34.1,·
CC(=O)c1c(C)[nH]c(C(=O)OCc2c(F)cccc2Cl)c1C,-5.6,-45.6,1.4,21.5*,14.2,45.6,-0.5
CC(=O)Oc1cccc(N2C(=O)c3ccc(C(=O)Nc4c[nH]c(=O)[nH]c4=O)cc3C2=O)c1,1.2,10.5,-2.5,20.3*,1.6,-10.5,0.7
COc1ccc(CN(C)CC(O)COc2ccc(-c3ccccc3)cc2)cc1OC (configuration not stated),-12.4,-24.0,-0.3,19.3*,-1.2,24.0,-7.7
N=C1C(c2nc3ccccc3s2)=C(O)CN1NC(=O)c1ccccc1[N+](=O)[O-],-2.7,5.4,-0.6,13.0,-5.7,-5.4,·
CCOC(=O)Cc1csc(SCC(=O)NC2CCS(=O)(=O)C2)n1 (configuration not stated),4.9,16.4,1.0,-3.5,8.6,-16.4,·
Cc1cccc(NC(=S)NC2CCSc3ccccc32)c1 (configuration not stated),-4.4,-16.3,0.8,-2.4,-12.7,16.3,·
NC(=O)c1cc(-c2ccccc2)nc2ccc(Br)cc12,·,8.5,1.1,22.9*,·,-8.5,3.3
CCc1ccc(NC(=O)C(C)OC(=O)c2cc(=O)[nH]c3ccc(S(=O)(=O)Nc4ccc(F)cc4)cc23)cc1 (configuration not stated),7.1,8.4,-0.1,100.0*,8.6,-8.4,-1.6
Cn1cnnc1Sc1cc(N2CCN(S(=O)(=O)c3ccc4ccccc4c3)CC2)ccc1[N+](=O)[O-],1.7,-31.0,·,18.9*,2.8,31.0,-0.6
Cc1occc1C(=O)N/N=C/c1sc(N2CCOCC2)nc1-c1ccccc1,-7.2,8.5,-1.0,-8.9,-4.4,-8.5,·
Cc1ccc(NC(=O)Cn2nnc(C(=O)NCc3ccc4c(c3)OCO4)c2N)cc1,12.4,-6.9,-0.7,-3.7,10.0,6.9,·
SMILES,PKA-R1A act,SR-BI DiI-HDL act,CDK5 inh,dFosB act-1,PKA-R2B act,SR-BI DiI inh,dFosB act-2
COc1ccc(-n2c(=S)[nH]c3cc(C(=O)Nc4ccc(OC)c(OC)c4)ccc3c2=O)cc1,-0.9,8.7,0.1,126.7*,14.0,-8.7,1.1
CCOC(=O)c1ccc(S(=O)(=O)NNC(=O)COc2cccc(C)c2)cc1,4.3,10.5,-0.1,-6.0,-5.5,-10.5,·
CCN(CC)CCNc1ccc(CO)c2oc3cc(Cl)ccc3c(=O)c12,-6.3,·,·,·,-3.3,·,·
CC(C)CN(C(=O)COC(=O)C(C)N1C(=O)c2ccccc2C1=O)c1c(N)n(Cc2ccccc2)c(=O)[nH]c1=O (configuration not stated),-0.5,27.3,0.3,37.3*,3.1,-27.3,2.9
COc1ccc2cc(/C=N/NC(=O)c3ccc(CN(c4cccc(Cl)c4Cl)S(C)(=O)=O)cc3)c(Cl)nc2c1,-6.5,-40.1,0.2,46.0*,-5.5,40.1,?
O=C(Cn1cnc2sc3c(c2c1=O)CCCC3)NCC(=O)Nc1ccc(F)cc1F,-2.2,7.2,-0.3,35.8*,-1.9,-7.2,-0.3
COc1ccc2oc(C(=O)Nc3nc4ccc(S(C)(=O)=O)cc4s3)c(C)c2c1,-6.5,-26.6,-0.3,61.0*,-6.1,26.5,6.5
Cc1[nH]nc2nc(SCC(=O)NCCC3=CCCCC3)n(-c3ccc(Br)cc3)c(=N)c12,-2.8,-13.0,0.5,65.9*,-2.7,13.0,8.1
CCC(Sc1nc(C)cc(C)n1)C(=O)Nc1nccs1 (configuration not stated),15.0,-42.4,0.6,-4.0,1.5,42.4,·
Cc1cccc(NC(=O)Cn2nnc(C(=O)Nc3ccc(F)c(Cl)c3)c2N)c1,-7.3,1.1,·,89.7*,-13.3,-1.1,0.9
O=c1c(Cc2ccc(Cl)cc2)c(O)ccn1Cc1ccccc1,-0.7,20.0,0.7,-7.4,-2.1,-20.0,·
COc1ccc2nc(SCC(=O)Nc3ccc4sc(C)nc4c3)c(C#N)cc2c1,-10.7,-63.2,0.4,21.1*,-5.5,63.2,-13.6
S=C(N/N=C/c1ccccc1Cl)Nc1cccc(Cl)c1Cl,-0.5,-50.2,-0.2,36.5*,4.7,50.2,3.3
O=C(/C=C/c1ccc2c(c1)OCO2)Nc1ccc(Cl)cn1,9.0,-19.2,-1.2,102.7*,-8.7,19.2,-0.8
CCN(C(=O)COC(=O)C1CC1C)c1c(N)n(Cc2ccccc2)c(=O)[nH]c1=O (configuration not stated),2.0,33.2,-1.9,-5.2,-0.9,-33.2,·
